The list is not random: actives were taken first. Their share in the collection is about 2.5%.
Tb MetRS inh: blocks T. brucei methionyl-tRNA synthetase activity. purified T. brucei MetRS, ATP depletion, Kinase-Glo luminescence. inhibition, % at 11.9 µM. 0.4% of 360,000 active;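 active = inhibition above a per-plate cutoff of the control wells' mean inhibition plus 3 SD, cut at about 5.5% in these data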;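 also: 0% = DMSO wells median and 100% = median of wells with control inhibitor compound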
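Dosing: 11.9 µM compound single dose, 0.9% DMSO; Assay system: purified T. brucei MetRS enzyme; Measured by: Kinase-Glo luciferase luminescence reporting remaining unconsumed ATP; Schedule: 15 min plus 2 h at 25 °C.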
MC4R ag barr: human MC4R agonism via beta-arrestin | activation, % at 8.9 µM | P32245 | U2OS MC4R beta-arrestin complementation, luminescence; percent of melanotan II response, DMSO zero | 0.98% of 360,000 active;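 active = activation above a per-plate cutoff, the mean activation of sample wells on that plate plus 3 SD, cut at about 8% in these data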
Target sequence (P32245 whole entry, looked up): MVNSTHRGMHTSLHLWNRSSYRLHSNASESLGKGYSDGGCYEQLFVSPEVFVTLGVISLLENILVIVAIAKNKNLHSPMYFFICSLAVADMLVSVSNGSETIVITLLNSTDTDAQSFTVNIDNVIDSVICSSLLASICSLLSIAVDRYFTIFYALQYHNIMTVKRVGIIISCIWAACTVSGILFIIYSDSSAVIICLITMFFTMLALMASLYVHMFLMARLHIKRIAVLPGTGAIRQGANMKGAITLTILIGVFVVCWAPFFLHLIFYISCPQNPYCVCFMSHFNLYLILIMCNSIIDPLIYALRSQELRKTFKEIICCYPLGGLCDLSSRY
A1 inh: inhibitors of the anti-apoptotic protein A1, read as caspase activation; AID 2462; MEF A1-2A-BIM cells, Caspase-Glo 3/7 luminescence, 3 h; percent of clofoctol response, vehicle zero; caspase activation, % (no concentration beside the values); 0.066% of 330,000 active;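 active = over half of replicate activation scores above 10%, or exactly half above 10 with the replicate mean above 10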
NALP3 yeast inh: NALP3 inhibition in yeast. AID 2825. Yeast reconstituted NLRP3/ASC/caspase-1, beta-gal luminescence, 24 h. inhibition, % at 10 µM. 0.39% of 330,000 active;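 active = inhibition of 50% or more; inactive = inhibition below 50%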;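 also: plate controls were induced DMSO wells for no effect and uninduced yeast grown without galactose for full effect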
NALP1 yeast inh: inhibitors of NALP1 inflammasome in yeast. S. cerevisiae NALP1/ASC/caspase-1 growth, X-gal OD620, 72 h. inhibition, % at 10 µM. 0.61% of 280,000 active; in the data active = inhibition mostly above about 24%, no sharp cut-off; inactive = mostly below about 32%
MC4R antagonist: antagonists of human melanocortin 4 receptor (MC4R); P32245; MC4R-expressing cells, MTII-stimulated cAMP, LANCE TR-FRET; inhibition, % at 6.5 µM; 0.48% of 360,000 active; AID 540295;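 active = inhibition above its plate's cutoff, the mean of tested wells on that plate plus 3 SD, cut at about 29% in these data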;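 also: 0% = Melanotan II alone and 100% = Melanotan II plus saturating MCL0020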
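Assay system: U2OS-MC4R stable cell line; Also added: Melanotan II; Technique: Eu-cAMP/anti-cAMP TR-FRET, emission 671 nm; Times: 30-min compound, 1-h challenge, 1-h detection, room temperature.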
NALP3 confirm: NALP3 inhibition confirmation in yeast | shares compounds with NALP3 yeast inh | yeast expressing human NALP3, luminescence | inhibition, % at 10 µM | 81% of 1,300 active; in the data active = inhibition above about 48%
Casp1-ASC yeast: counter-screen for NALP3 inhibitors: yeast caspase-1-ASC | shares compounds with NALP3 yeast inh | yeast expressing Caspase-1-ASC, luminescence counter screen | inhibition, % at 10 µM | 66% of 1,000 active
NALP3 retest: confirmation retest of NALP3 inhibitors in yeast | shares compounds with NALP3 yeast inh | yeast expressing human NALP3, luminescence read-out | AID 488794 | inhibition, % at 10 µM | 53% of 1,000 active
The depositor's hits bear a star; x = no result given. Rule as the data show it, unless noted: active = inhibition above about 50%; inactive = the rest.

SMILES	Tb MetRS inh	MC4R ag barr	A1 inh	NALP3 yeast inh	NALP1 yeast inh	MC4R antagonist	NALP3 confirm	Casp1-ASC yeast	NALP3 retest
CC1(C(=O)OCc2cc(=O)n3cc(Br)ccc3n2)CC1(Cl)Cl (centres undefined)	-1	2	0	64*	5	5	72*	78*	64*
O=C(C1CCN(S(=O)(=O)c2cccc3nsnc23)CC1)N1CCn2c1nc1ccccc12	0	-11	1	74*	6	7	75*	66*	75*
CC(C)Oc1ccc(C(=O)/C=C2/C(=O)Nc3ccccc32)cc1	0	1	0	65*	-47	-5	76*	86*	64*
O=C1c2cccc(O)c2C(=O)c2c(O)cccc21	x	x	-1	60*	76	x	64*	x	x
CC[C@@H](C)[C@H](NC(=O)OC(C)(C)C)c1nnc(S(=O)(=O)Cc2cc(C)ccc2C)o1	0	-3	-1	15	-4	22	x	x	x
COc1ccc(CN2CCC[C@]3(N[C@H](c4ccc(OC)cc4)[C@@H]4C(=O)N(Cc5ccccc5)C(=O)[C@@H]43)C2=O)cc1	0	0	x	x	x	3	x	x	x
Cc1ccc(C)c(NC(=O)c2cc3ccccc3o2)c1	0	1	0	55*	21	10	44	52*	41
Cc1cc(C)c2c(N)c(-c3nc4ccccc4[nH]3)sc2n1	0	-2	0	50*	-6	8	62*	37	41
Cn1c(=O)c(C(=O)NNC(=O)c2ccccc2Cl)c(O)c2ccccc21	1	4	0	66*	1	20	80*	54*	61*
CC1(C)CC(=O)C(=Cc2cn(-c3ccccc3)nc2-c2ccccc2)C(=O)C1	-1	-1	2	54*	x	8	83*	8	-12
COc1cccc(NC(=O)C2CC2(c2cccc(OC)c2)c2cccc(OC)c2)c1 (centres undefined)	0	-1	0	5	1	11	x	x	x
Cc1ccc(NC(=O)c2ccc(-n3cccn3)c([N+](=O)[O-])c2)cc1	0	-2	1	20	6	-3	x	x	x
O=C(/C=C/c1cccc(Cl)c1)c1nc2ccccc2[nH]1	2	-4	1	92*	10	14	85*	99*	93*
O=c1c2ccccc2nc2c3ccccc3cnn12	0	-2	-3	56*	1	4	63*	55*	66*
Cc1ccc(C)c(Sc2ccc(NC(=O)CCl)cc2)c1	x	x	1	81*	x	x	81*	88*	74*
Cc1nn(-c2ccccc2)cc1C(=S)Nc1ccccc1	0	0	0	52*	32	3	63*	57*	58*
O=C(OCC12CC3CC(CC(C3)C1)C2)c1ccc(NCc2cc(O)ccc2O)cc1	0	11*	x	x	x	1	x	x	x
CC1=CC2=NC(=O)/C(=C\c3cccn3CCOc3cccc(C)c3)C(=N)N2O1	-1	-1	-1	60*	47	-1	3	x	x
COc1ccc(-c2ccc3[nH]c4c(c3c2)CCN2C(=O)[C@@H]([C@H](C)O)[C@@H](N(C)C(=O)Nc3ccc(F)cc3)C[C@@H]42)cc1	-2	-1	x	x	x	12	x	x	x
CCOc1nc(S(=O)(=O)c2ccc(C)cc2)c(Cl)s1	0	-1	0	-107	-19	10	-12	x	x
CCCCOc1cc(C(=O)NCCN(CC)CC)c2ccccc2n1	0	-1	-1	14	15	11	x	x	x
O=C(N/N=C/c1cccs1)c1ccc2ccccc2c1	0	-3	0	66*	8	-4	81*	68*	66*
CCN1CCN(CCCNC(=O)CCC(=O)N2CCOc3ccc(Cl)cc32)CC1	0	1	0	-1	0	4	x	x	x
O=[N+]([O-])c1cc(Br)c(O)c(/C=N/Nc2nnnn2-c2cccc3ccccc23)c1	0	-4	1	52*	13	-4	47*	x	x
CC(C)(C)c1ccc(S(=O)(=O)NC(=O)C2(C)CCN2C(=O)Cc2cccs2)cc1 (centres undefined)	0	-2	x	x	x	6	x	x	x
SMILES	Tb MetRS inh	MC4R ag barr	A1 inh	NALP3 yeast inh	NALP1 yeast inh	MC4R antagonist	NALP3 confirm	Casp1-ASC yeast	NALP3 retest
COc1ccccc1-c1oc2ccccc2c1C#CCO	0	0	-1	-18	x	0	x	x	x
Oc1c(C=C2N=c3ccccc3=N2)sc(=S)n1-c1ccc(F)cc1	1	0	1	19	11	1	x	x	x
Cn1c2ccccc2c(=O)c2c(=O)n(C3CCCCC3)c(-c3cccs3)nc21	-1	-1	0	58*	10	9	71*	55*	52*
COc1cc(/C=C(\C#N)c2nc3ccccc3[nH]2)cc(OC)c1O	3	1	-2	x	-6	-1	x	x	x
COCCCN(C(=O)C1CCC1)c1c(N)n(Cc2ccccc2)c(=O)[nH]c1=O	0	-3	0	1	x	-5	x	x	x
COc1cccc2[nH]c3c(N4CCCCC4)ncnc3c12	1	0	1	-7	13	3	x	x	x
COc1ccc(NS(=O)(=O)c2cccc(C(=O)N/N=C(/C)c3ccc(-n4ccnc4)cc3)c2)cc1	0	0	x	x	x	-60	x	x	x
CCCCOc1ccc(-c2csc(N)n2)cc1[N+](=O)[O-]	1	1	0	57*	-16	15	-13	x	x
CCn1c(N)cc(=O)[nH]c1=S	0	-1	x	x	x	-3	x	x	x
CN1/C(=C\C(=O)c2cccs2)Sc2ccccc21	-2	-1	-5	62*	-4	4	21	x	x
Cn1c(=O)c(C(=O)Nc2ccccn2)c(O)c2ccccc21	0	3	-7	51*	5	-1	63*	40	49
Cc1ccc(-n2ccnc(SCC(=O)NC3CCCCC3)c2=O)cc1F	0	-1	0	5	x	7	x	x	x
CCCCc1ccc(-c2nc(N)n[nH]2)cc1	0	-2	-1	54*	14	9	78*	95*	85*
COc1cccc(-c2cnc(C(O)c3ccc(C)cc3C)[nH]2)c1 (centres undefined)	0	-1	x	x	x	3	x	x	x
Cc1c(/C=N/O)c2ccccn2c1C(=O)c1ccc(F)cc1	-1	-3	0	62*	28	-14	77*	49	44
CN1/C(=C/C(=O)c2cccs2)Sc2ccccc21	0	-1	-8	78*	-2	3	81*	97*	93*
O=C(/C=C/c1ccccc1[N+](=O)[O-])Oc1ccccc1	x	x	0	28	24	x	x	x	x
Cc1ccc(S(=O)(=O)N2CCC(C(=O)Nc3nnc(-c4ccco4)s3)CC2)cc1	0	0	0	7	3	11	x	x	x
OCc1cccc(-c2csc(C(O)c3ccccc3)n2)c1 (centres undefined)	0	0	x	x	x	2	x	x	x

Assay outcomes (PubChem)
